Measured values gathered from unrelated publications.
Target: 5-hydroxytryptamine receptor 7 (HTR7, Homo sapiens, UniProt P34969)
Technique: radioligand

Cc1nc2sccn2c(=O)c1CCN1CCC(=C(c2ccc(F)cc2)c2ccc(F)cc2)CC1 — Ki (ligand displacement; cell membranes): 468 nM
O=C1c2ccccc2CCN1CCCCN1CCN(c2cccc(Cl)c2Cl)CC1 — Ki (ligand displacement): 21 nM
CC1(CCN2CCc3ccccc3C2)Cc2cc(Cl)ccc2C1=O (racemic) — Ki (ligand displacement): 2.1 nM
CNc1nc2cc(OCCCCN3CCC(c4cccc(Cl)c4Cl)CC3)ccc2s1 — Ki (cell-free assay): 95 nM
O=C(CCCN1CCCN(c2ccc(Cl)cc2)CC1)c1ccc(F)cc1 — Ki (ligand displacement): 78 nM
CN1CCN(CCCN2c3ccccc3Sc3ccc(C(F)(F)F)cc32)CC1 — Ki (ligand displacement; cell membranes): 497 nM
CCCCN1CCC(COC(=O)c2ccc(N)c(OCF)c2)CC1 — Ki (cell-free assay): > 10000 nM
CCc1nc2cc(OCCCCN3CCC(c4cccc(Cl)c4Cl)CC3)ccc2s1 — Ki (cell-free assay): 160 nM
